Measured values: ChEMBL document CHEMBL1128745 (J Med Chem, 1995)

How the values were obtained:
[1] = biological target: T1, Angiotensin II receptor (Rattus norvegicus) (UniProt P29089+P25095+P35351); test: Ratio of IC50 at Angiotensin II type 1 and angiotensin II type 2 receptors; format: protein assay
In short: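 AT2 IC50 divided by AT1 IC50. Both come from [125I][Sar1,Ile8]Ang II displacement on rat adrenal membrane homogenates, with 10^-6 M losartan (AT2) or 10^-6 M PD123177 (AT1) present. Each was run in duplicate.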

[2] = biological target: T2, Angiotensin II receptor (AT-1) type-1 (Rattus norvegicus, UniProt P29089+P25095); test: Inhibition of [125I]-[Sar1,Ile8]Ang II binding at rat angiotensin II (type 1) receptor.; format: protein assay
T2 sequence (P29089 whole entry): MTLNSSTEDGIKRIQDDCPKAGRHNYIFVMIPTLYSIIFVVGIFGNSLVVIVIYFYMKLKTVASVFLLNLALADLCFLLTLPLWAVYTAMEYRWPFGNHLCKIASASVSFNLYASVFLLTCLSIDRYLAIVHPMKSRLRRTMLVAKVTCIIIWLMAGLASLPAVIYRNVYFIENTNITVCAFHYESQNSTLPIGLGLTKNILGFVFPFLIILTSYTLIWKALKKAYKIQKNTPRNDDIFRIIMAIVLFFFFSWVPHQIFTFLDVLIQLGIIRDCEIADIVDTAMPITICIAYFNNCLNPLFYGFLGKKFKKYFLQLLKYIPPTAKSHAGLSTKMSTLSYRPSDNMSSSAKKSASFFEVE
T2 sequence (P25095 whole entry): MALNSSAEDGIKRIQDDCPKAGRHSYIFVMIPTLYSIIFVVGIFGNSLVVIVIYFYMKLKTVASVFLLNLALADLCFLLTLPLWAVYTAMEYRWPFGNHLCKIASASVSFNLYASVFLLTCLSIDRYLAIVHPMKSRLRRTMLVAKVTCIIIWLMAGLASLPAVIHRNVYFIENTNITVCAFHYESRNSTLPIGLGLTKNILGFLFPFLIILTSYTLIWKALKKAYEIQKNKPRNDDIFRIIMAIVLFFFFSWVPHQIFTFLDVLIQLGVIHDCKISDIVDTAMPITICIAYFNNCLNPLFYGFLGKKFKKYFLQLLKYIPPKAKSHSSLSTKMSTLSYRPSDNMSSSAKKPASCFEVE
In short: (§1)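 Rat isolated adrenal membrane homogenates with 10^-6 M PD123177 present to isolate the AT1 site. Radioligand is [125I][Sar1,Ile8]Ang II. IC50 is the concentration giving 50% displacement of total specifically bound radioligand. Run in duplicate against DuP 753 and saralasin as internal standards. Intraassay variability 5%, interassay 20%.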

[3] = biological target: T3, Type-2 angiotensin II receptor (Rattus norvegicus, UniProt P35351); test: Inhibition of [125I]-[Sar1,Ile8]Ang II binding at rat angiotensin II (type 2) receptor.
T3 sequence (P35351 whole entry): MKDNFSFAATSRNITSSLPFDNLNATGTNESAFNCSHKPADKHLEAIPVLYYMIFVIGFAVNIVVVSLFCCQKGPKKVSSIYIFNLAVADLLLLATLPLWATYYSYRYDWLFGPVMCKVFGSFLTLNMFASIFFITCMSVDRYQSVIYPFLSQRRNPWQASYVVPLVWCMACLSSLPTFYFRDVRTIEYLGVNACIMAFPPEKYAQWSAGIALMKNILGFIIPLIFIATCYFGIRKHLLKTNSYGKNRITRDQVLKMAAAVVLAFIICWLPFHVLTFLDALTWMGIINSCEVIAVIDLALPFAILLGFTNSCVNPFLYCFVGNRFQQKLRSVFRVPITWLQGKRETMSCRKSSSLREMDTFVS
In short: (§2)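 AT2 binding uses rat isolated adrenal membrane homogenates with 10^-6 M losartan present. [125I][Sar1,Ile8]Ang II is the radioligand, and IC50 is 50% displacement of total specifically bound label. Duplicate determinations include DuP 753 and saralasin as internal standards. Intraassay variability 5%, interassay 20%.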

Rattus norvegicus = test: Effective dose to lower blood pressure by 30 mmHg in renal hypertensive rats on peroral administration.; format: functional; settings: po
In short: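 Conscious renal artery-ligated hypertensive rats were dosed orally; vehicle was 0.05 mg/mL Na2CO3 in 0.5% methocel. Mean arterial pressure was monitored, n=6-9 per group. ED30 is the dose that lowers blood pressure by 30 mmHg.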

[4] = biological target: T3, Type-2 angiotensin II receptor; test: Inhibitory concentration against Angiotensin II receptor type 2 with [125I]-[Sar1,Ile8]Ang II; in short: as §2
[5] = biological target: T1, Angiotensin II receptor (Rattus norvegicus); test: Relative inhibition of angiotensin II receptor types 1 and 2; format: protein assay
[6] = biological target: T2, Angiotensin II receptor (AT-1) type-1; test: Inhibitory concentration against Angiotensin II receptor type 1 with [125I]-[Sar1,Ile8]Ang II; format: protein assay; in short: as §1
[7] = biological target: T1, Angiotensin II receptor (Rattus norvegicus); test: Relative inhibition of angiotensin II type 2 and angiotension II type 1 receptors in modified assay; format: protein assay
In short: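 Rat adrenal membrane homogenates with [125I][Sar1,Ile8]Ang II as radioligand. AT1 sites were measured with 10^-6 M PD123177 present and AT2 sites with 10^-6 M losartan present. IC50 is the concentration giving 50% displacement of specifically bound radioligand, run in duplicate against DuP 753 and saralasin standards. Intra-assay variability was 5% and inter-assay 20%. The value is the AT2 IC50 divided by the AT1 IC50.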

Row | SMILES | IC50 ratio [1] | IC50 [2] [nM] | IC50 [3] [nM] | ED30 (Rattus norvegicus) [mg/kg] | IC50 [4] [nM] | IC50 ratio [5] | IC50 [6] [nM] | IC50 ratio [7]
1 | CCCc1nc(CC)c(C(=O)CCN(C(=O)C(C)C)c2cccnc2)n1Cc1ccc(-c2ccccc2S(=O)(=O)NC(=O)OCCC(C)C)cc1F | 3.3 | 0.3 | 1 |  |  |  |  | 
2 | CCCC(=O)N(CCC(=O)c1c(CC)nc(CCC)n1Cc1ccc(-c2ccccc2S(=O)(=O)NC(=O)OCCC(C)C)cc1F)c1cccnc1 | 0.78 | 0.32 | 0.25 | 0.27 |  |  |  | 
3 | CCCC(=O)N(CCC(=O)c1c(CC)nc(CCC)n1Cc1ccc(-c2ccccc2S(=O)(=O)NC(=O)OCCC(C)C)cc1)c1cccnc1 | 2.5 | 0.4 | 1 |  |  |  |  | 
4 | CCCCOC(=O)NS(=O)(=O)c1ccccc1-c1ccc(Cn2c(CCC)nc(CC)c2C(=O)CCN(C(=O)CCC)c2ccccc2)c(F)c1 | 0.75 | 0.2 | 0.15 | 1.5 |  |  |  | 
5 | CCCCOC(=O)NS(=O)(=O)c1ccccc1-c1ccc(Cn2c(CCC)nc(CC)c2C(=O)CCN(C(=O)c2ccccc2)c2ccccc2)c(F)c1 | 0.7 | 0.25 | 0.18 | 1.57 |  |  |  | 
6 | CCCc1nc(CC)c(C(=O)CCN(C(=O)c2ccccc2)c2ccccc2)n1Cc1ccc(-c2ccccc2S(=O)(=O)NC(=O)OCCC(C)C)cc1F |  | 0.1 | 0.06 |  |  |  |  | 
7 | CCCCOC(=O)NS(=O)(=O)c1ccccc1-c1ccc(Cn2c(CCC)nc(CC)c2C(=O)OC)c(Cl)c1 | 231 | 3 |  |  | 37 | 2.3 | 0.16 | 
8 | CCCc1nc(CC)c(C(=O)CCN(C(=O)c2ccncc2)c2cccnc2)n1Cc1ccc(-c2ccccc2S(=O)(=O)NC(=O)OCCC(C)C)cc1F | 1.4 | 0.7 | 1 | 0.4 |  |  |  | 
9 | CCCc1nc(CC)c(C(=O)CCN(C(=O)c2cccnc2)c2ccccn2)n1Cc1ccc(-c2ccccc2S(=O)(=O)NC(=O)OCCC(C)C)cc1F | 0.31 | 0.52 | 0.16 | 0.9 |  |  |  | 
10 | CCCc1nc(CC)c(C(=O)CCN(C(=O)c2cccnc2)c2cccnc2)n1Cc1ccc(-c2ccccc2S(=O)(=O)NC(=O)OCCC(C)C)cc1F | 0.44 | 0.5 | 0.22 | 0.26 |  |  |  | 
11 | CCCc1nc(CC)c(C(=O)CCN(C(C)=O)c2cccnc2)n1Cc1ccc(-c2ccccc2S(=O)(=O)NC(=O)OCCC(C)C)cc1F | 7.5 | 0.4 | 3 |  |  |  |  | 
12 | CCCc1nc(CC)c(C(=O)CCN(C(=O)c2ccncc2)c2ccccc2)n1Cc1ccc(-c2ccccc2S(=O)(=O)NC(=O)OCCC(C)C)cc1F | 0.25 | 0.4 | 0.1 | < 3 |  |  |  | 
13 | CCCc1nc(CC)c(C(=O)CCN(C(=O)c2cccnc2)c2cccnc2)n1Cc1ccc(-c2ccccc2S(=O)(=O)NC(=O)OCCC(C)C)cc1 | 3.3 | 0.3 | 1 |  |  |  |  | 
14 | CCCCOC(=O)NS(=O)(=O)c1ccccc1-c1ccc(Cn2c(CCC)nc(CC)c2C(=O)CCN(CCCC)C(=O)c2ccccc2)c(F)c1 | 33 | 0.3 | 10 |  |  |  |  | 
15 | CCCc1nc(CC)c(C(=O)OC)n1Cc1ccc(-c2ccccc2S(=O)(=O)NC(=O)OCCC(C)C)cc1F |  | 1 | 3 |  | 40 | 3 | 0.1 | 
16 | CCCc1nc(CC)c(C(=O)CCN(C(=O)CC)c2cccnc2)n1Cc1ccc(-c2ccccc2S(=O)(=O)NC(=O)OCCC(C)C)cc1F | 1.09 | 0.45 | 0.49 | 0.26 |  |  |  | 
17 | CCCCOC(=O)NS(=O)(=O)c1ccccc1-c1ccc(Cn2c(CCC)nc(CC)c2C(C)=O)c(F)c1 | 1 | 1 | 1 |  | 10 |  | 0.09 | 111
